Laboratory results published in ChEMBL document CHEMBL1212820, “Novel hinge binder improves activity and pharmacokinetic properties of BRAF inhibitors” (J Med Chem, 2010).

Assays:
[1] = Growth inhibition of human WM266.4 cells expressing BRAF V600E mutant after 5 days by SRB assay; format: functional; conditions: WM 266-4, 120 h
In short: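 Antiproliferative SRB assay in WM266.4 (BRAF mutant), WM1361 (NRAS mutant) and D24 (BRAF/NRAS wild-type) melanoma cells, with GI50 derived from the assay.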

[2] = target: T1, Serine/threonine-protein kinase B-raf (Homo sapiens, UniProt P15056, V600E); assay: Inhibition of BRAF V600E mutant-mediated ERK phosphorylation in human WM266.4 cells; format: cell-based
In short: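 Cellular IC50 for inhibition of phosphoERK formation.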

[3] = target: T1, Serine/threonine-protein kinase B-raf; assay: Inhibition of B-Raf V600E mutant
In short: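 Enzymatic IC50 determined in vitro against purified V600E BRAF.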

T1 sequence (P15056 2-766 V600E limits assumed): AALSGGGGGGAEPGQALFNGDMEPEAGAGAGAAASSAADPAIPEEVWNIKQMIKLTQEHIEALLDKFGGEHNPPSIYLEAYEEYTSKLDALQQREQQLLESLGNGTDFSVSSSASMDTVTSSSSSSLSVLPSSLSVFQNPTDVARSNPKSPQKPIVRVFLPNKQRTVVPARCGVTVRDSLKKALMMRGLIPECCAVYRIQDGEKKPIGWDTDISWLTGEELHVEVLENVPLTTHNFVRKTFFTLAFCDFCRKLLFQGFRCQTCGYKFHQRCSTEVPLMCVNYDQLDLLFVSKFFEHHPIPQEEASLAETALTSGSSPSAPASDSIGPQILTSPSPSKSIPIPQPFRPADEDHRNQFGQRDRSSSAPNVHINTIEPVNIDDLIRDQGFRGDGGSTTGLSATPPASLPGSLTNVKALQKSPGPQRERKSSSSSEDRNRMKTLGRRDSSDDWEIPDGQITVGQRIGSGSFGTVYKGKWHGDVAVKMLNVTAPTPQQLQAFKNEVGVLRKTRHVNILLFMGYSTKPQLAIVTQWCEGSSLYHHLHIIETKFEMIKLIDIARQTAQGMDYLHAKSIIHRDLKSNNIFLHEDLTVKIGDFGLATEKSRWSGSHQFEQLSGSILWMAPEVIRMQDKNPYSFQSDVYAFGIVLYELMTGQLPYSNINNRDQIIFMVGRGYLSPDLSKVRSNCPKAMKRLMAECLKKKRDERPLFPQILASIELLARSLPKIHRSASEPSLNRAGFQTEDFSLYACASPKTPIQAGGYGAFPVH

Row | IC50 [2] [µM] | IC50 [3] [µM] | SMILES | GI50 [1] [µM]
1 | 0.141 | 3 | Cc1nc2nccc(Oc3ccc(NC(=O)Nc4cc(C(C)(C)C)nn4-c4ccccc4)c4ccccc34)c2[nH]c1=O | 0.095
2 | 0.049 | 0.005 | Nc1nc2c(Oc3ccc(NC(=O)Nc4cc(C(F)(F)F)ccc4F)c4ccccc34)ccnc2[nH]c1=O | 0.015
3 | 0.85 | 0.007 | CC(C)(C)c1cccc(C(=O)Nc2cccc(Oc3ccnc4[nH]c(=O)cnc34)c2)c1 | 1.7
4 | 0.28 | > 10 | Cc1ccc(-n2nc(C(C)(C)C)cc2NC(=O)Nc2ccc(Oc3ccnc4nc(N5CCOCC5)cnc34)cc2F)cc1 | 0.235
5 | 3.4 | 0.108 | Cc1nc2nccc(Oc3ccc(NC(=O)Nc4cc(C(F)(F)F)ccc4F)c4ccccc34)c2[nH]c1=O | 8.5
6 | 0.59 | 0.003 | CSc1cc(Oc2ccnc3[nH]c(=O)c(=O)[nH]c23)ccc1NC(=O)Nc1ccc(Cl)c(C(F)(F)F)c1 | 0.22
7 | 0.187 | 0.004 | CSc1cc(Oc2ccnc3[nH]c(=O)cnc23)ccc1NC(=O)Nc1ccc(Cl)c(C(F)(F)F)c1 | 0.118
8 | > 10 | 0.73 | CN(C)Cc1nc2c(Oc3ccc(NC(=O)Nc4cc(C(F)(F)F)ccc4F)c(F)c3)ccnc2[nH]1 | 1.4
9 | 0.097 | 0.002 | CSc1cc(Oc2ccnc3[nH]c(=O)c(C)nc23)ccc1NC(=O)Nc1cc(C(F)(F)F)ccc1F | 0.225
10 | 5 | 0.87 | CC(C)(C)c1cc(NC(=O)c2cccc(Oc3ccnc4[nH]c(=O)cnc34)c2)n(-c2ccccc2)n1 | 2
11 | 69 | 0.076 | O=C(Nc1ccc(Oc2ccnc3ncc(=O)[nH]c23)cc1F)Nc1cc(C(F)(F)F)ccc1F | 1.8
12 | 0.62 | 0.017 | Cn1nc(C(C)(C)C)cc1NC(=O)Nc1ccc(Oc2ccnc3[nH]c(=O)cnc23)cc1F | 0.76
13 | 5.2 | 0.021 | O=C(Nc1ccc(Oc2ccnc3[nH]c(=O)c(=O)[nH]c23)cc1)Nc1ccc(Cl)c(C(F)(F)F)c1 | 3.19
14 | 6.6 | 0.246 | CSc1cc(Oc2ccnc3ncc(=O)[nH]c23)ccc1NC(=O)Nc1cc(C(F)(F)F)ccc1F | 5
15 | 16 | 0.059 | O=C(Nc1ccc(Cl)c(C(F)(F)F)c1)Nc1ccc(Oc2ccnc3ncc(=O)[nH]c23)cc1F | 3.9
16 | 0.101 | 0.45 | CSc1cc(Oc2ccnc3ncc(=O)[nH]c23)ccc1NC(=O)Nc1cc(C(C)(C)C)nn1-c1ccccc1 | 0.027
17 | 0.634 | 2.29 | Cc1ccc(-n2nc(C(C)(C)C)cc2NC(=O)Nc2ccc(Oc3ccnc4ncc(=O)[nH]c34)cc2)cc1 | 0.67
18 | 0.005 | 0.099 | Cc1ccc(-n2nc(C(C)(C)C)cc2NC(=O)Nc2ccc(Oc3ccnc4[nH]c(=O)c(C)nc34)c3ccccc23)cc1 | 0.075
19 | 0.036 | 0.405 | CC(C)(C)c1cc(NC(=O)Nc2ccc(Oc3ccnc4nc(N)c(=O)[nH]c34)c3ccccc23)n(-c2ccccc2)n1 | 0.018
20 | 0.069 | 0.132 | Cc1ccc(-n2nc(C(C)(C)C)cc2NC(=O)Nc2cccc(Oc3ccnc4[nH]c(=O)c(C)nc34)c2)cc1 | 0.069
21 | 1.7 | 1.67 | CN(C)c1nc2c(Oc3ccc(NC(=O)Nc4cc(C(C)(C)C)nn4-c4ccccc4)c(F)c3)ccnc2[nH]1 | 0.574
22 | 8.5 | 0.042 | O=C(Nc1ccc(Oc2ccnc3[nH]cnc23)cc1F)Nc1cc(C(F)(F)F)ccc1F | 4.85
23 | 0.006 | 0.024 | CSc1cc(Oc2ccnc3[nH]c(=O)c(C)nc23)ccc1NC(=O)Nc1cc(C(C)(C)C)nn1-c1ccc(C)cc1 | 0.003
24 | > 100 | 1.29 | O=C(Nc1ccc(Oc2ccnc3ncc(=O)[nH]c23)cc1)Nc1ccc(Cl)c(C(F)(F)F)c1 | 8.8
25 | 37 | 0.306 | O=C(Nc1cccc(Oc2ccnc3ncc(=O)[nH]c23)c1)c1cccc(OC(F)(F)F)c1 | 6.8

The remaining lines, values behind:

Row | SMILES | IC50 [2] [µM] | IC50 [3] [µM] | GI50 [1] [µM]
26 | O=C(Nc1cc(C(F)(F)F)ccc1F)Nc1ccc(Oc2ccnc3ncc(=O)[nH]c23)c2ccccc12 | 2.07 | 0.084 | 0.486
27 | CC(C)(C)c1cc(NC(=O)Nc2ccc(Oc3ccnc4ncc(=O)[nH]c34)cc2F)n(-c2ccccc2)n1 | 0.65 | 0.94 | 0.94
28 | CSc1cc(Oc2ccnc3[nH]c(=O)c(=O)[nH]c23)ccc1NC(=O)Nc1cc(C(F)(F)F)ccc1F | 0.55 | 0.002 | 0.19
29 | CNc1cnc2c(Oc3ccc(NC(=O)Nc4cc(C(F)(F)F)ccc4F)c(F)c3)ccnc2n1 | 45 | 0.107 | 48
30 | O=C(Nc1cc(C(F)(F)F)ccc1F)Nc1ccc(Oc2ccnc3nc(C(F)(F)F)c(=O)[nH]c23)c2ccccc12 | 8.5 | 1.08 | 10
31 | Cc1ccc(-n2nc(C(C)(C)C)cc2NC(=O)Nc2ccc(Oc3ccnc4[nH]c(=O)[nH]c34)cc2F)cc1 |  |  | 0.046
32 | Cc1nc2c(Oc3ccc(NC(=O)Nc4cc(C(C)(C)C)nn4-c4ccccc4)c4ccccc34)ccnc2[nH]c1=O | 0.008 | 0.067 | 0.057
33 | Cc1nc2c(Oc3ccc(NC(=O)Nc4cc(C(F)(F)F)ccc4F)c(F)c3)ccnc2[nH]c1=O | 0.59 | 0.003 | 0.85
34 | O=C(Nc1ccc(Oc2ccnc3[nH]c(=O)cnc23)cc1)Nc1ccc(Cl)c(C(F)(F)F)c1 | 4.89 | 0.011 | 9.1
35 | Cc1ccc(-n2nc(C(C)(C)C)cc2NC(=O)Nc2ccc(Oc3ccnc4[nH]nnc34)cc2F)cc1 | 3.1 | 1.37 | 1.98
36 | O=C(Nc1ccc(Oc2ccnc3[nH]c(=O)c(=O)[nH]c23)cc1F)Nc1cc(C(F)(F)F)ccc1F | 0.6 | 0.005 | 1.45
37 | CSc1cc(Oc2ccnc3ncc(=O)[nH]c23)ccc1NC(=O)Nc1ccc(Cl)c(C(F)(F)F)c1 | 3.99 | 0.071 | 4.3
38 | Nc1nc2nccc(Oc3ccc(NC(=O)Nc4cc(C(F)(F)F)ccc4F)c(F)c3)c2[nH]c1=O | 9.9 | 0.168 | 6.5
39 | O=C(Nc1cccc(Oc2ccnc3ncc(=O)[nH]c23)c1)Nc1cc(C(F)(F)F)ccc1F | > 100 | 0.105 | 6.1
40 | Cc1ccc(-n2nc(C(C)(C)C)cc2NC(=O)Nc2ccc(Oc3ccnc4[nH]c(=O)c(N)nc34)c3ccccc23)cc1 | 0.007 | 0.15 | 0.077
41 | CC(C)(C)c1cc(NC(=O)Nc2cccc(Oc3ccnc4ncc(=O)[nH]c34)c2)n(-c2ccccc2)n1 | 1.7 | 0.64 | 1.6
42 | CC(C)(C)c1cc(NC(=O)Nc2ccc(Oc3ccnc4[nH]c(=O)c(=O)[nH]c34)cc2F)n(-c2ccccc2)n1 | 0.273 | 0.19 | 0.299

Row | SMILES | IC50 [2] [µM] | IC50 [3] [µM] | GI50 [1] [µM]
43 | O=C(Nc1ccc(Oc2ccnc3[nH]c(=O)cnc23)cc1F)Nc1cc(C(F)(F)F)ccc1F | 0.78 | 0.004 | 1.3
44 | O=C(Nc1cccc(Oc2ccnc3[nH]c(=O)cnc23)c1)c1cccc(OC(F)(F)F)c1 | 4 | 0.021 | 9.9
45 | O=C(Nc1ccc(Oc2ccnc3[nH]c(S)nc23)cc1F)Nc1cc(C(F)(F)F)ccc1F | 13 | 0.017 | 0.97
46 | O=C(Nc1ccc(Oc2ccnc3ncc(=O)[nH]c23)cc1)Nc1cc(C(F)(F)F)ccc1F | 4.2 | 1.29 | 4
47 | CN(C)c1cnc2c(Oc3ccc(NC(=O)Nc4cc(C(C)(C)C)nn4-c4ccccc4)c(F)c3)ccnc2n1 | 1.7 | > 10 | 1.1
48 | Nc1nc2c(Oc3ccc(NC(=O)Nc4cc(C(F)(F)F)ccc4F)c(F)c3)ccnc2[nH]c1=O | 1.55 | 0.03 | 1.55
49 | CN(C)c1nc2c(Oc3ccc(NC(=O)Nc4cc(C(F)(F)F)ccc4F)c(F)c3)ccnc2[nH]1 | 6 | 0.025 | 0.116
50 | CN(C)c1cnc2c(Oc3ccc(NC(=O)Nc4cc(C(F)(F)F)ccc4F)c(F)c3)ccnc2n1 | 20 | 0.22 | 55
51 | CSc1cc(Oc2ccnc3[nH]c(=O)[nH]c23)ccc1NC(=O)Nc1cc(C(C)(C)C)nn1-c1ccc(C)cc1 |  |  | 0.016
52 | Cc1ccc(-n2nc(C(C)(C)C)cc2NC(=O)Nc2ccc(Oc3ccnc4nc(N)c(=O)[nH]c34)cc2F)cc1 | 0.07 | 0.222 | 0.128
53 | Cc1ccc(-n2nc(C(C)(C)C)cc2NC(=O)Nc2ccc(Oc3ccnc4c3NCC(=O)N4)cc2F)cc1 | 0.011 | 0.051 | 0.034
54 | Cc1nc2nccc(Oc3ccc(NC(=O)Nc4cc(C(F)(F)F)ccc4F)c(F)c3)c2[nH]c1=O | 20 | 0.258 | 2.7
55 | Cc1ccc(-n2nc(C(C)(C)C)cc2NC(=O)Nc2ccc(Oc3ccnc4nc(C)c(=O)[nH]c34)c3ccccc23)cc1 | 0.176 | 17 | 1.5
56 | CSc1cc(Oc2ccnc3[nH]c(=O)c(C)nc23)ccc1NC(=O)Nc1cc(C(C)(C)C)nn1-c1ccccc1 | 0.003 | 0.02 | 0.004
57 | O=C(Nc1cccc(Oc2ccnc3[nH]c(=O)cnc23)c1)Nc1cc(C(F)(F)F)ccc1F | 10 | 0.04 | 10
58 | Cc1ccc(-n2nc(C(C)(C)C)cc2NC(=O)Nc2ccc(Oc3ccnc4[nH]c(=O)cnc34)c3ccccc23)cc1 | 0.01 | 0.08 | 0.08
